# Measured values reported in ChEMBL document CHEMBL1131767, “Substituted coumarins as esterase-sensitive prodrug moieties with improved release rates” (Bioorg Med Chem Lett, 1999).
# How the values were obtained:
# [1] = Compound was evaluated for the half life; assay type: ADME
# Outline: (§1)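 Porcine liver esterase (PLE), about 1 unit/mL, incubated with the model prodrug in 0.05 M phosphate buffer at pH 7.4 and 37 ± 0.5 °C. Amine release was followed by UV. The pseudo-first-order rate constant (kobs, min⁻¹) and the half-life (min) are reported.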
# Sus scrofa = species on record: Sus scrofa; assay: Pseudo first order rate constant to release model amine drug after esterase catalyzed hydrolysis at an enzyme concentration of 1 unit/mL; outline: as §1
Compound,half-life [1] [min],K obs x10e2 (Sus scrofa) [min⁻¹]
CC(=O)Oc1cc(C)cc(C)c1/C=C\C(=O)N(C)Cc1ccccc1,6.3,11
CCN(CC)C(=O)/C=C\c1c(C)ccc(C)c1OC(C)=O,11.4,6.1
CC(=O)Oc1ccccc1/C=C\C(=O)N(C)Cc1ccccc1,32.5,2.13
CC(=O)Oc1c(C)ccc(C)c1/C=C\C(=O)N(C)Cc1ccccc1,4.8,14.4
CCN(CC)C(=O)/C=C\c1ccccc1OC(C)=O,188,0.37
CCN(CC)C(=O)/C=C\c1c(C)cc(C)cc1OC(C)=O,18.8,3.7
